Data reported in ChEMBL document CHEMBL1134641, “Progress toward the development of a safe and effective agent for treating reentrant cardiac arrhythmias: synthesis and evaluation of ibutilide analogues with enhanced metabolic stability and diminished proarrhythmic potential” (2001).

Key:
Canis familiaris [1] = assay: Heart Rate measured in canine just after inducing atrial flutter (AFL) termination by the compound at a dose of 9.6 uM/kg; format: functional, Canis lupus familiaris
Canis familiaris [2] = assay: Heart rate measured in canine 24-h Infarction model at an cumulative intravenous dose of 0.24 uM/kg; format: functional, Canis lupus familiaris
In short: (§1)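 Male mongrel dogs (16-22 kg) with LAD permanently ligated in two stages; studied 24 h later. […] given IV in sequential doses to cumulative 0.24, 0.72, 2.4 µmol/kg. Saline controls (n=8) received vehicle, then a single IV 2.4 µmol/kg dose at the end. Measurements taken at baseline and 15 min after each dose. Means ± SEM, paired t-test, p ≤ 0.05.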

Canis familiaris [3] = assay: Atrial MAPD90 measured in canine 24-h Infarction model at an cumulative intravenous dose of 0.72 uM/kg; format: functional, Canis lupus familiaris, Cardiac atrium; in short: as §1
Canis familiaris [4] = species on record: Canis familiaris; assay: Atrial effective refractory period (AERP) measured in canine just after inducing atrial flutter (AFL) termination by the compound; format: functional, Canis lupus familiaris, Heart
Canis familiaris [5] = assay: Heart Rate measured in canine just after inducing atrial flutter (AFL) termination by the compound at a dose of 2.4 uM/kg; format: functional, Canis lupus familiaris
Canis familiaris [6] = assay: Atrial effective refractory period (AERP) measured in canine just after inducing atrial flutter (AFL) termination by the compound at a dose of 9.6 uM/kg; format: functional, Canis lupus familiaris, Heart
Canis familiaris [7] = assay: Blood pressure measured in canine 24-h Infarction model at an cumulative intravenous dose of 0.24 uM/kg; format: functional, Canis lupus familiaris; in short: as §1
Canis familiaris [8] = assay: Ventricular effective refractory period ([…]) measured in canine just after inducing atrial flutter (AFL) termination by the compound at a dose of 2.4 uM/kg; format: functional, Canis lupus familiaris, Heart
In short: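 Conscious dogs, loosely restrained in a sling, with exteriorized electrode leads, studied 2 weeks after instrumentation. AFL was induced and counted as sustained if it lasted 5 min. Compound in saline given intravenously every 5 min to cumulative 0.024-12.0 µmol/kg. VERP was measured at AFL termination and 3 min after each dose. Results are means ± SEM versus baseline, p ≤ 0.05.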

Canis familiaris [9] = assay: Atrial effective refractory period (AERP) measured in canine just after inducing atrial flutter (AFL) termination by the compound at a dose of 7.2 uM/kg; format: functional, Canis lupus familiaris, Heart
Canis familiaris [10] = assay: Atrial effective refractory period (AERP) measured in canine just after inducing atrial flutter (AFL) termination by the compound at a dose of 1.2 uM/kg; format: functional, Canis lupus familiaris, Heart
Canis familiaris [11] = assay: Heart Rate measured in canine just after inducing atrial flutter (AFL) termination by the compound at a dose of 1.2 uM/kg; format: functional, Canis lupus familiaris
Canis familiaris [12] = assay: QT interval measured in canine just after inducing atrial flutter (AFL) termination by the compound at a dose of 1.2 uM/kg; format: functional, Canis lupus familiaris, Heart
In short: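 Conscious, sling-restrained dogs with chronically implanted electrodes, studied after 2 weeks of recovery. Sustained AFL (>5 min) induced. Compound in saline given iv every 5 min to cumulative 0.024-12.0 µmol/kg. At AFL termination, HR, QT (paced cycle length 300 ms), AERP and VERP measured. Measurements then taken 3 min after each further dose. Significance p≤0.05 vs baseline.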

Canis familiaris [13] = assay: Ventricular MAPD90 measured in canine 24-h Infarction model at a single intravenous dose of 2.4 uM/kg; format: functional, Canis lupus familiaris, Heart
In short: (§2)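 Dogs 24 h after two-stage LAD ligation. Compound in saline given iv in sequential doses (cumulative 0.24, 0.72, 2.4 µmol/kg); saline controls then given a single 2.4 µmol/kg iv dose. HR, IVR, BP, QT, spontaneous arrhythmias/min, ERPs and MAPD90 measured at baseline and 15 min after each dose. Means ± SEM, paired t-test, p≤0.05.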

Canis familiaris [14] = assay: Ventricular effective refractory (VEPR) period measured in canine 24-h Infarction model at a single intravenous dose of 2.4 uM/kg; format: functional, Canis lupus familiaris, Heart; in short: as §2
Canis familiaris [15] = assay: Number of canine in which arrhythmias could not be induced at an single intravenous dose of 2.4 uM/kg; format: functional, Canis lupus familiaris
In short: (§3)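 Male mongrel dogs (16-22 kg) with LAD ligated in two stages, studied 24 h later. Programmed electrical stimulation at baseline and 15 min after each iv dose in saline (cumulative 0.24, 0.72, 2.4 µmol/kg). Saline controls then received a single 2.4 µmol/kg iv dose. Responses scored as NI (≤15 beats), NSVT (>15 beats, ends within 30 s), SVT (>30 s, needing pacing or cardioversion) or VF. A positive response was repeated.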

Canis familiaris [16] = assay: QT interval measured in canine 24-h Infarction model at an cumulative intravenous dose of 2.4 uM/kg; format: functional, Canis lupus familiaris; in short: as §2
Canis familiaris [17] = assay: QT interval measured in canine just after inducing atrial flutter (AFL) termination by the compound at a dose of 0.24 umol/kg; format: functional, Canis lupus familiaris, Heart
Canis familiaris [18] = assay: Ventricular effective refractory (VEPR) period measured in canine 24-h Infarction model at an cumulative intravenous dose of 0.24 uM/kg; format: functional, Canis lupus familiaris, Heart
In short: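 Male mongrel dogs (16-22 kg) with LAD permanently ligated in two stages, studied 24 h after ligation. Compound given in saline (6.0 µmol/mL) as sequential intravenous doses to reach cumulative 0.24, 0.72 and 2.4 µmol/kg. VERP and other measurements taken at baseline and 15 min after each dose. Saline-dosed dogs served as controls. Results are means ± SEM, paired t-test, p ≤ 0.05.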

Canis familiaris [19] = assay: Number of canine in which ventricular fibrillation (VF) was observed in PES-induced arrhythmias at an cumulative intravenous dose of 2.4 uM/kg; format: functional, Canis lupus familiaris, Cardiac ventricle; in short: as §3
Canis familiaris [20] = assay: Number of canine in which nonsustained ventricular tachycardia (NSVT) was observed in PES-induced arrhythmias at an cumulative intravenous dose of 0.24 uM/kg; format: functional, Canis lupus familiaris, Cardiac ventricle; in short: as §3
Canis familiaris [21] = assay: Number of canine in which arrhythmias could not be induced at an cumulative intravenous dose of 2.4 uM/kg; format: functional, Canis lupus familiaris; in short: as §3
Canis familiaris [22] = assay: Atrial MAPD90 measured in canine 24-h Infarction model at a single intravenous dose of 2.4 uM/kg; format: functional, Canis lupus familiaris, Cardiac atrium; in short: as §1
Canis familiaris [23] = assay: Ventricular MAPD90 measured in canine 24-h Infarction model at an cumulative intravenous dose of 0.24 uM/kg; format: functional, Canis lupus familiaris, Heart; in short: as §2
Canis familiaris [24] = assay: Atrial effective refractory period (AEPR) measured in canine 24-h Infarction model at an cumulative intravenous dose of 0.72 uM/kg; format: functional, Canis lupus familiaris, Cardiac atrium; in short: as §1
Canis familiaris [25] = assay: Heart Rate measured in canine just after inducing atrial flutter (AFL) termination by the compound at a dose of 7.2 uM/kg; format: functional, Canis lupus familiaris

Question: For `CCN(CCCCCC(C)(C)F)CCC[C@H](O)c1ccc(NS(C)(=O)=O)cc1.O=C(O)/C=C/C(=O)O`, which HR (Canis familiaris [1]) is on record?
Answer: 114 beats min-1

Question: And the HR (Canis familiaris [2])?
Answer: 155 beats min-1

Question: What about the “Atrial MAPD90” value (Canis familiaris [3]) of the same compound?
Answer: 146 ms

Question: And the AERP (Canis familiaris [4])?
Answer: 149 ms

Question: And the HR (Canis familiaris [5])?
Answer: 113 beats min-1

Question: What about the AERP (Canis familiaris [6]) of the same compound?
Answer: 165 ms

Question: And the BP (Canis familiaris [7])?
Answer: 112 mmHg

Question: What about the VERP (Canis familiaris [8]) of the same compound?
Answer: 143 ms

Question: What about the AERP (Canis familiaris [9]) of the same compound?
Answer: 162 ms

Question: What about the AERP (Canis familiaris [10]) of the same compound?
Answer: 160 ms

Question: And the HR (Canis familiaris [11])?
Answer: 114 beats min-1

Question: And the QT interval (Canis familiaris [12])?
Answer: 212 ms

Question: What about the “Ventricular MAPD90” value (Canis familiaris [13]) of the same compound?
Answer: 201 ms

Question: What about the VERP (Canis familiaris [14]) of the same compound?
Answer: 180 ms

Question: And the No. of canine (Canis familiaris [15])?
Answer: 7

Question: And the QT interval (Canis familiaris [16])?
Answer: 240 ms

Question: And the QT interval (Canis familiaris [17])?
Answer: 196 ms

Question: What about the VERP (Canis familiaris [18]) of the same compound?
Answer: 162 ms

Question: What about the No. of canine (Canis familiaris [19]) of the same compound?
Answer: 0

Question: What about the No. of canine (Canis familiaris [20]) of the same compound?
Answer: 2

Question: What about the No. of canine (Canis familiaris [21]) of the same compound?
Answer: 10

Question: What about the “Atrial MAPD90” value (Canis familiaris [22]) of the same compound?
Answer: 209 ms

Question: And the “Ventricular MAPD90” value (Canis familiaris [23])?
Answer: 162 ms

Question: What about the AERP (Canis familiaris [24]) of the same compound?
Answer: 166 ms

Question: What about the HR (Canis familiaris [25]) of the same compound?
Answer: 127 beats min-1
